Test results published in ChEMBL document CHEMBL1124612, “Synthesis and structure-activity relationships of a series of anxioselective pyrazolopyridine ester and amide anxiolytic agents” (J Med Chem, 1989).
Calls of active or inactive are those of the source. The rule behind the calls is not given here.

Tests used:
[1] = tested on: Rattus norvegicus; assay: Minimum effective dose (po) tested for its anxiolytic activity in rat using the shock-induced suppression of drinking (SSD) test.; format: functional; settings: read-out: MED
How it was run: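 Rats (n = 8 per dose) were dosed orally at one or more levels and then run in the shock-induced suppression of drinking conflict test. MED is the dose producing a significant rise (p < 0.05, Student's t test) in mean shocks accepted relative to vehicle-treated controls.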

[2] = molecular target: GABA-A receptor; anion channel; assay: Inhibition of [3H]flunitrazepam binding to GABA-A benzodiazepine receptor of rat cerebral cortex; format: tissue-based
[3] = tested on: GABA-A receptor; anion channel; assay: Inhibition of [3H]flunitrazepam binding to GABA-A benzodiazepine receptor of rat cerebral cortex at 500 nM; format: tissue-based
How it was run: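 Rat cerebral cortex membranes were incubated with [3H]flunitrazepam in the presence of the test agent at a single concentration (nM), run in triplicate with under 7% variation between values. Binding is reported as % inhibition of [3H]flunitrazepam binding.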

[4] = tested on: Rattus norvegicus; assay: Minimum effective dose (ip) tested for its anxiolytic activity in rat using the shock-induced suppression of drinking (SSD) test; NS is No Significant activity at 25 mg/Kg; format: functional, organism-based
How it was run: (§1)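 Shock-induced suppression of drinking (Vogel-type conflict) in rats, with compounds given intraperitoneally at one or more dose levels, 8 rats per dose. MED is the lowest dose giving a significant increase (p < 0.05, Student's t test) in the mean number of shocks taken versus vehicle control.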

[5] = tested on: Rattus norvegicus; assay: Minimum effective dose (ip) tested for its anxiolytic activity in rat using the shock-induced suppression of drinking (SSD) test.; format: functional; settings: read-out: MED; how it was run: as §1

SMILES | minimal effective dose [1] [mg/kg] | IC50 [2] [nM] | also measured
C=CCOC(=O)c1c(C)nc2c(cnn2CCC2CC2)c1N | 25 | 16 | –
CCCCCn1ncc2c(N)c(C(=O)N3CCC3)cnc21 | 50 | 137 | –
C=CCN(C)C(=O)c1cnc2c(cnn2CCCCC)c1N | 12.5 | – | IC50 [3]: Not Active
CCCCCn1ncc2c(N)c(C(=O)OCC)c(C)nc21 | 50 | 58 | –
CCCCCn1ncc2c(N)c(C(=O)NCC3CC3)cnc21 | 6.3 | 35 | –
C=CCOC(=O)c1c(C)nc2c(cnn2CCC(C)C)c1N | 50 | 13 | –
CCCCCn1ncc2c(N)c(C(=O)NC)cnc21 | 12.5 | 354 | –
C=CCOC(=O)c1c(C)nc2c(cnn2CCCC)c1N | 25 | 21 | –
C=CCNC(=O)c1cnc2c(cnn2CCCCC)c1NCCCC | – | – | NS [4]: inactive; IC50 [3]: Not Active
CCCCCn1ncc2c(N)c(C(=O)OCC)cnc21 | – | – | MED [4]: inactive
C#CCCCCn1ncc2c(N)c(C(=O)OCC=C)c(C)nc21 | 25 | 8.6 | –
C#CCCCn1ncc2c(N)c(C(=O)OCC=C)c(C)nc21 | 12.5 | 5.5 | –
C=CCNC(=O)c1cnc2c(cnn2CCCCC)c1N | 12.5 | 28 | –
C=C(C)COC(=O)c1c(C)nc2c(cnn2CCCCC)c1N | – | 69 | MED [4]: inactive
C=CCCCn1ncc2c(N)c(C(=O)OCC=C)c(C)nc21 | 25 | 9.7 | –
CCCCCn1ncc2c(N)c(C(=O)OCc3ccccc3)c(C)nc21 | – | 100 | MED [4]: inactive
C=CCCn1ncc2c(N)c(C(=O)OCC=C)c(C)nc21 | 25 | 54 | –
CCCCCn1ncc2c(N)c(C(=O)OCCC)c(C)nc21 | – | 50 | minimal effective dose [5]: 25 mg/kg
CCCCCn1ncc2c(N)c(C(=O)NOCC)cnc21 | 12.5 | 531 | –
CCCCCn1ncc2c(N)c(C(=O)NCC)cnc21 | 12.5 | 109 | –
CCCCCCn1ncc2c(N)c(C(=O)OCC)c(C)nc21 | – | 320 | minimal effective dose [5]: 50 mg/kg
C#CCCCn1ncc2c(N)c(C(=O)OCC)c(C)nc21 | 25 | 31 | –
CCOC(=O)c1c(C)nc2c(cnn2CC)c1N | – | 460 | minimal effective dose [5]: 75 mg/kg

SMILES | minimal effective dose [1] [mg/kg] | IC50 [2] [nM] | also measured
CC#CCCn1ncc2c(N)c(C(=O)OCC3CC3)c(C)nc21 | 12.5 | 315 | –
CC#CCCn1ncc2c(N)c(C(=O)N(C)CCC)cnc21 | 12.5 | – | IC50 [3]: Not Active
C#CCN(C)C(=O)c1cnc2c(cnn2CCCCC)c1N | 6.3 | – | IC50 [3]: Not Active
CCOC(=O)c1c(C)nc2c(cnn2CCC(C)CC)c1N (stereo not drawn) | – | 79 | minimal effective dose [5]: 25 mg/kg
CC#CCCn1ncc2c(N)c(C(=O)OCC)c(C)nc21 | 25 | 590 | –
CCCCCn1ncc2c(N)c(C(=O)OCCCC)c(C)nc21 | – | 113 | minimal effective dose [5]: 50 mg/kg
C=CCOC(=O)c1c(C)nc2c(cnn2CCC#CC)c1N | 25 | 79 | –
C=CCOC(=O)c1c(C)nc2c(cnn2CC=C)c1N | 25 | 112 | –
C#CCCn1ncc2c(N)c(C(=O)OCC=C)c(C)nc21 | 50 | 160 | –
CCCCCn1ncc2c(N)c(C(=O)NC(C)C)cnc21 | – | 414 | minimal effective dose [5]: 25 mg/kg
C=CCN(CC=C)C(=O)c1cnc2c(cnn2CCCCC)c1N | 25 | – | IC50 [3]: Not Active
C#CCN(CC#C)C(=O)c1cnc2c(cnn2CCCCC)c1N | 12.5 | – | IC50 [3]: Not Active
CCOC(=O)c1c(C)nc2c(cnn2CCC(C)C)c1N | 100 | 39 | –
CNC1=Nc2ccc(Cl)cc2C(c2ccccc2)=[N+]([O-])C1 [CHLORDIAZEPOXIDE] | 10 | 330 | –
CCCCCn1ncc2c(N)c(C(=O)N(CC)CCC)cnc21 | 25 | – | IC50 [3]: Not Active
CCOC(=O)c1c(C)nc2c(cnn2CC(C)CC)c1N (stereo not drawn) | – | 391 | minimal effective dose [5]: 25 mg/kg
C=CCOC(=O)c1cnc2c(cnn2CCC(C)C)c1N | – | 5.7 | minimal effective dose [5]: 25 mg/kg
CC#CCNC(=O)c1cnc2c(cnn2CCCCC)c1N | 6.3 | 84 | –
C#CCNC(=O)c1cnc2c(cnn2CCCCC)c1N | 6.3 | 60 | –
C=CCNC(=O)c1c[n+]([O-])c2c(cnn2CCCCC)c1N | 12.5 | 53 | –
C=CCOC(=O)c1c(C)nc2c(cnn2CCCCC)c1N | 25 | 21 | –
CCCn1ncc2c(N)c(C(=O)OCC)c(C)nc21 | – | 410 | minimal effective dose [5]: 80 mg/kg
CCCCCn1ncc2c(N)c(C(=O)NCCCC)cnc21 | 50 | 80 | –

SMILES | minimal effective dose [1] [mg/kg] | IC50 [2] [nM] | also measured
CCCCCn1ncc2c(N)c(C(=O)OCC3CC3)c(C)nc21 | 12.5 | 131 | –
CCOC(=O)c1c(C)nc2c(cnn2CCCC(C)(C)C)c1N | – | 404 | NS [4]: inactive
CCCCCn1ncc2c(N)c(C(=O)NCc3ccccc3)cnc21 | 25 | 36 | –
CCCCCn1ncc2c(N)c(C(=O)N3CCCC3)cnc21 | – | – | minimal effective dose [5]: 50 mg/kg; IC50 [3]: Not Active
C=CCN(C)C(=O)c1cnc2c(cnn2CCC#CC)c1N | 12.5 | – | IC50 [3]: Not Active
C=CCNC(=O)c1cnc2c(cnn2CCCCC)c1O | 50 | – | IC50 [3]: Not Active
CCCCCn1ncc2c(N)c(C(=O)NCCC)cnc21 | 25 | 89 | –
CCCCCn1ncc2c(N)c(C(=O)N(C)C)cnc21 | 12.5 | – | IC50 [3]: Not Active
CCCCCn1ncc2c(N)c(C(N)=O)cnc21 | 12.5 | 2450 | –
CCCCCn1ncc2c(N)c(C(=O)N(C)CCC)cnc21 | 6.3 | – | IC50 [3]: Not Active
CCCCCn1ncc2c(N)c(C(=O)OCCC3CC3)c(C)nc21 | – | 51 | minimal effective dose [5]: 50 mg/kg
CCOC(=O)c1c(C)nc2c(cnn2CC)c1NC | – | – | MED [4]: inactive
CC#CCCn1ncc2c(N)c(C(=O)NCCC)cnc21 | 6.3 | 500 | –
CCOC(=O)c1c(C)nc2c(cnn2Cc2ccccc2)c1N | – | 156 | MED [4]: inactive
CCCCCn1ncc2c(N)c(C(=O)N(CC)CC)cnc21 | 25 | – | IC50 [3]: Not Active
CC#CCCn1ncc2c(N)c(C(=O)NCC3CC3)cnc21 | 3.1 | 271 | –
CCCCNc1c(C(=O)OCC)c(C)nc2c1cnn2CC [TRACAZOLATE] | 40 | – | –
C#CCCCn1ncc2c(N)c(C(=O)OCC3CC3)c(C)nc21 | 12.5 | 22 | –
CCCCCn1ncc2c(N)c(C(=O)NC3CC3)cnc21 | 12.5 | 312 | –
CCCCCn1ncc2c(N)c(C(=O)Nc3ccccc3)cnc21 | – | 790 | minimal effective dose [5]: 50 mg/kg
C#CCOC(=O)c1c(C)nc2c(cnn2CCCCC)c1N | 25 | 89 | –
CCCCn1ncc2c(N)c(C(=O)OCC)c(C)nc21 | 40 | 50 | –
